Experimental data as given in publication PMC8245858 (Acta Pharmaceutica Sinica. B, 2021).
Blank lines part the entries; values can stand above or below the compound they belong to.

Columns and labels:
MGC-803 cells [1] = experiment: Intracellular ROS, DCFH-DA staining, flow cytometry; type: cell-based, human; settings: 24 h
Summary of the method: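 MGC-803 cells exposed to test compound with or without N-acetylcysteine for 24 h, stained with DCFH-DA and analysed by flow cytometry. Groups compared by two-way ANOVA.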

MGC-803 xenograft = experiment: Gastric cancer cell line-derived xenograft; type: in vivo, nude mice; settings: for pathologic examination of heart, liver, spleen, lung and kidney: compared with the saline group, end of treatment
Summary of the method: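 Male nude mice (6–8 weeks) get MGC-803 cells subcutaneously in the right flank. Body weight recorded every two days. After final dose, liver, kidney, lung, heart and spleen taken for histopathology.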

GES1 = experiment: Cell proliferation by SRB assay, gastric epithelial cell line; type: cell-based, human; settings: 72 h
Summary of the method: (§1)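 SRB assay after 72 h exposure. OD read at compound addition (ODstart) is subtracted: relative growth = (ODtreated − ODstart)/(ODcontrol − ODstart); inhibitory rate (%) = (ODcontrol − ODtreated)/(ODcontrol − ODstart) × 100. GI50 obtained per cell line. Mean ± SD (n = 3), three independent experiments, biological duplicates.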

[2] = system: gastric cancer cell lines MGC-803, HGC-27, SGC-7901, MKN-45, AGS and BGC-823; experiment: Cell proliferation by sulforhodamine B; type: cell-based, human; settings: 72 h
Summary of the method: as §1

[3] = Metabolic stability in monkey liver microsomes; type: in vitro ADME
[4] = Metabolic stability in dog liver microsomes; type: in vitro ADME
[5] = Metabolic stability in mouse liver microsomes; type: in vitro ADME
GPX4 [6] = experiment: qRT-PCR of GPX4 mRNA; type: cell-based, human; settings: MGC-803 and MKN-45 cells, 24 h
GPX4 [7] = experiment: GPX4 expression in PDX tumor tissues by IHC; type: in vivo, NOD-SCID mice; settings: sensitive PDX models PDX-01, PDX-02 and PDX-03, end of treatment
[8] = Pharmacokinetic parameters in rats; type: in vivo; settings: male, SD, rat, plasma, iv, 20 mg/kg
Summary of the method: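 Study run by a contract laboratory in male SD rats, n = 3. Parameters taken from mean plasma concentration–time curves.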

[9] = Metabolic stability in human liver microsomes; type: in vitro ADME
Caco-2 monolayer = experiment: Caco-2 permeability assay; type: in vitro ADME, human; settings: from A to B
[10] = Caco-2 permeability assay; type: in vitro ADME, human; settings: human; for efflux ratio: Caco-2; for Papp: Mean ± RSD, n = 2
SLC7A11 = experiment: qRT-PCR of SLC7A11 mRNA; type: cell-based, human; settings: MGC-803 and MKN-45 cells, 24 h
MGC-803 and MKN-45 cells [11] = experiment: Lipid peroxidation using C11-BODIPY581/591; type: cell-based, human; settings: 6 h
Summary of the method: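 After 6 h exposure in 6-well plates, cells are collected and resuspended in PBS with 2 μmol/L C11-BODIPY581/591 for 30 min at 37 °C, then read by flow cytometry. For MGC-803: three independent experiments with biological duplicates, one-way ANOVA.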

MGC-803 cells [12] = experiment: Cell cycle, PI staining and flow cytometry; type: cell-based, human; settings: MGC-803, 48 h
Summary of the method: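 MGC-803 cells exposed to test compound for 48 h, stained with PI and analysed by flow cytometry with quantification. Mean ± SD (n = 3) from three independent experiments with biological duplicates.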

MGC-803 and MKN-45 cells [13] = experiment: Intracellular ferrous iron; type: cell-based, human; settings: 24 h
Summary of the method: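 Cells in 60-mm dishes exposed to test compound for 24 h, alone or with 3-MA. Cells are then collected and homogenised in iron assay buffer, and ferrous iron is measured with a commercial iron assay kit per the maker's protocol. Mean ± SD (n = 3), three independent experiments, biological duplicates.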

[14] = Metabolic stability in rat liver microsomes; type: in vitro ADME
[15] = Caco-2, Papp (A‒B), direction A‒B
[16] = Caco-2, Papp (B‒A), direction B‒A

SMILES: C[C@H]1O[C@@H](O[C@H]2[C@@H](O)C[C@H](O[C@H]3[C@@H](O)C[C@H](O[C@H]4CC[C@@]5(C)[C@H](CC[C@@H]6[C@@H]5C[C@@H](O)[C@]5(C)[C@@H](C7=CC(=O)OC7)CC[C@]65O)C4)O[C@@H]3C)O[C@@H]2C)C[C@H](O)[C@@H]1O [Digoxin]
efflux ratio [10]: 197 | Papp [10, 15]: 1.3 ± 0.2 nm/s | Papp [10, 16]: 247 ± 1 nm/s

SMILES: CC(C)Oc1ccc(C(=O)Cn2ccnc2)cc1-n1c(CN2CCN(C(=O)COc3ccc(Cl)cc3)CC2)nc2ccccc2c1=O [IKE, imidazole ketone erastin, reference compound]
effect on cell growth, compound alone ([2]; MGC-803 and MKN-45 cells, SRB): no effect

SMILES: O=c1[nH]cc(F)c(=O)[nH]1 [Compound 5-FU, 5-fluorouracil, reference compound]
pathologic examination of heart, liver, spleen, lung and kidney (MGC-803 xenograft): no observed adverse effects

More lines, main results first:

GI50 in GES1 relative to gastric cancer cells (GES1): at least five-fold higher | GI50 ([2]; Homo sapiens): 0.88 to 3.33 µM | half-life at 1 μmol/L [3]: 23.5 min | microsomal CLint at 1 μmol/L [3]: 148 µL/min/mg | half-life at 1 μmol/L [4]: 32.2 min | microsomal CLint at 1 μmol/L [4]: 108 µL/min/mg | half-life at 1 μmol/L [5]: 23.7 min | microsomal CLint at 1 μmol/L [5]: 146 µL/min/mg | AUC(0-inf) [8]: 14.8 ± 1.33 µg·h/mL | AUC(0-t) [8]: 14.8 ± 1.32 µg·h/mL | Cmax [8]: 18.3 ± 1.42 µg/mL | MRT last [8]: 92.4 ± 7.8 min | Vd [8]: 7.73 ± 1.46 L/kg | half-life [8]: 236 ± 28.8 min | half-life at 1 μmol/L [9]: 34.9 min | microsomal CLint at 1 μmol/L [9]: 99.4 µL/min/mg | permeability class against the Caco-2 monolayer (Caco-2 monolayer): moderately permeable compound | efflux ratio [10]: 0.2 | Papp [10, 15]: 161 ± 10.1 nm/s | Papp [10, 16]: 33 ± 3 nm/s | half-life at 1 μmol/L [14]: 31.2 min | microsomal CLint at 1 μmol/L [14]: 111 µL/min/mg
SMILES: C=C1C(=O)[C@@]23C(C(=O)C[C@@H]1[C@H]2OC(=O)[C@@H](N)C(C)C)[C@]12CCCC(C)(C)C1C[C@H]3OC2=O (stereo partly drawn) [a2, (6R,6aR,9S,11bS,14R)-4,4-Dimethyl-8-methylene-7,11,12-trioxododecahydro-1H-6,11b-(epoxymethano)-6a,9-methanocyclohepta[a]naphthalen-14-yl valinate]
level of ROS (MGC-803 cells [1]): markedly elevated | tumor growth (MGC-803 xenograft; 5, 10, 20 mg/kg once a day for 21 days, tail vein injection): dose- and time-dependently inhibited tumor growth | anti-tumor efficacy compared with 5-FU (15 mg/kg) (MGC-803 xenograft; a2 at 10 or 20 mg/kg, once a day for 21 days): more potent than that of the positive control drug 5-FU | pathologic examination of heart, liver, spleen, lung and kidney (MGC-803 xenograft): no observed adverse effects | effect on mouse body weight (MGC-803 xenograft; once a day for 21 days, compared to 5-FU): fewer effect | mRNA level of GPX4 (GPX4 [6]): dose-dependently reduced | expression of GPX4 in tumor tissues (GPX4 [7]): decreased expression of GPX4 | mRNA level of SLC7A11 (SLC7A11): increased | lipid ROS production (MGC-803 and MKN-45 cells [11]): dose-dependently elevated | cell population in the G2/M phase (MGC-803 cells [12]): significantly increased | ferrous iron accumulation (MGC-803 and MKN-45 cells [13]): significantly increased

efflux ratio [10]: 0.7 | Papp [10, 15]: 283 ± 4.3 nm/s | Papp [10, 16]: 185 ± 3 nm/s
SMILES: CC(C)NCC(O)COc1cccc2ccccc12 (centres unmarked) [Propranolol]
